Source: ChEMBL document CHEMBL1141034, “Optimization of the in vitro and in vivo properties of a novel series of 2,4,5-trisubstituted imidazoles as potent cholecystokinin-2 (CCK2) antagonists” (J Med Chem, 2005)
The source made the active and inactive calls. The calls are words filed in the database; no cut-off is given here.

Tests used:
[1] = biological target: T1, Cholecystokinin receptor type A (Cavia porcellus, UniProt Q63931); test: Concentration required to inhibit the binding of 20 pM [125I]BH-CCK-8S radioligand to guinea pig pancreas CCK1 receptor
T1 sequence (Q63931 whole entry): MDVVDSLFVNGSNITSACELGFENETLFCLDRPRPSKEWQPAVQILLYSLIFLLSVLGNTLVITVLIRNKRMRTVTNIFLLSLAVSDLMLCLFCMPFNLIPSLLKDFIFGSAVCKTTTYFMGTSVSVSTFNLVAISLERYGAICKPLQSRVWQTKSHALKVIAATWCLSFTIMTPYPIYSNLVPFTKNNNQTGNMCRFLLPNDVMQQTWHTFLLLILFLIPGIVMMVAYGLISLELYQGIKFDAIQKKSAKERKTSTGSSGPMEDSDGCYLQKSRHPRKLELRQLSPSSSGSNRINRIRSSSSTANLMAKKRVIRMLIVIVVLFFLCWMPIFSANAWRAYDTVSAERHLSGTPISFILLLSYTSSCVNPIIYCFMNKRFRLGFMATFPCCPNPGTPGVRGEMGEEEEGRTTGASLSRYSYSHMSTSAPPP
Outline: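 CCK1 sites on guinea pig pancreatic cells. Competition with 20 pM [125I]BH-CCK-8S, reported as pKI. At least three separate experiments give ± SEM. Where only two experiments were run, no error is given (approximate SEM 0.1 log units).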

[2] = biological target: T2, Gastrin/cholecystokinin type B receptor (Rattus norvegicus) (UniProt P30553); test: Antagonist activity against CCK2 receptor estimated from single shifts of pentagastrin concentration-effect curves in the isolated rat stomach; […]; type: functional, tissue-based
T2 sequence (whole entry): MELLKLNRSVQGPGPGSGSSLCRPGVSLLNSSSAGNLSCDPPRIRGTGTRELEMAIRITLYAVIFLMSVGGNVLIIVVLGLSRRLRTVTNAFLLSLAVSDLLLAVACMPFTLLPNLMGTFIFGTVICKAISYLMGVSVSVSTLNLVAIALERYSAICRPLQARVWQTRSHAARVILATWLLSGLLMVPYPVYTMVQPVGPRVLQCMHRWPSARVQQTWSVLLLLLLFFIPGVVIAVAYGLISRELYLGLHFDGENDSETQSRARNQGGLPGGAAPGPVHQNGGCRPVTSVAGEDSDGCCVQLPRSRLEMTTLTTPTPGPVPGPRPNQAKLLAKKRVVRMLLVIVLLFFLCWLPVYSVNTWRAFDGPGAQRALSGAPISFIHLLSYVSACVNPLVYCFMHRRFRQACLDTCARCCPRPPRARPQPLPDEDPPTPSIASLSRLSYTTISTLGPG

[3] = biological target: T3, Gastrin/cholecystokinin type B receptor (Rattus norvegicus, UniProt P30553); test: Antagonist activity against CCK2 receptor estimated from single shifts of pentagastrin concentration-effect curves in the isolated rat stomach; type: functional, tissue-based; conditions: read-out: pA2 (converted)
T3 sequence (P30553 whole entry): T2 sequence (whole entry)

[4] = biological target: T4, Gastrin/cholecystokinin type B receptor (Mus musculus, UniProt P56481); test: Concentration required to inhibit the binding of 20 pM [125I]-BH-CCK-8S radioligand to mouse cortical membrane CCK2 receptor
T4 sequence (P56481 whole entry): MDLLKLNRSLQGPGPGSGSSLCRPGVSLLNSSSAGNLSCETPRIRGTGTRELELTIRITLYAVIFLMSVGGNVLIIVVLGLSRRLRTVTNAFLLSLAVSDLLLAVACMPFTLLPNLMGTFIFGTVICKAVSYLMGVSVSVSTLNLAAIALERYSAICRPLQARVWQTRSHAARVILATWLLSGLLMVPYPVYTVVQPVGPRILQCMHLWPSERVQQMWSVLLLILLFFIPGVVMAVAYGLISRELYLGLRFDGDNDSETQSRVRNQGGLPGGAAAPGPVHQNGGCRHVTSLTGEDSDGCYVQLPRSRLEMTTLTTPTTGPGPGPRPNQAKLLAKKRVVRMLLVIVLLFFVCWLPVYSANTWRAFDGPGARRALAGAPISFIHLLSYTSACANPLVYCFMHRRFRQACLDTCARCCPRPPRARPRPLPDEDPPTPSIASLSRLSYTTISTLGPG
Outline: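 Mouse cerebral cortex homogenates. Competition with 20 pM [125I]BH-CCK-8S for CCK2 sites, reported as pKI. At least three separate experiments give ± SEM. Where only two experiments were run, no error is given (approximate SEM 0.1 log units).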

[5] = biological target: T5, Gastrin/cholecystokinin type B receptor (Canis lupus familiaris, UniProt P30552); test: Concentration required to inhibit the binding of [125I]-BH-CCK-8S radioligand to canine gastric mucosa CCK2 receptor
T5 sequence (P30552 whole entry): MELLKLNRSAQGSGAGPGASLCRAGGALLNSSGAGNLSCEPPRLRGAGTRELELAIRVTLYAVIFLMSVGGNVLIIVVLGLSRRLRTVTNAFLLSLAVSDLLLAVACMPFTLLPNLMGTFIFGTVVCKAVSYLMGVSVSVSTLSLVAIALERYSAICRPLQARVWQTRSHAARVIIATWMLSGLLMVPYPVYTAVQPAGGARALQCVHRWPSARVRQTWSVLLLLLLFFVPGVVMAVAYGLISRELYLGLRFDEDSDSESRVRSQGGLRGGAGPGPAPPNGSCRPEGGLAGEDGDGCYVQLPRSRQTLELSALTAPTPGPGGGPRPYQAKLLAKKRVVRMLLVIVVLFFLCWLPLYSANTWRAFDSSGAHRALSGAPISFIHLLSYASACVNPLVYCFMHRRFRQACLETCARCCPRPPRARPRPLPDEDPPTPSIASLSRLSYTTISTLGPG
Outline: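 Canine gastric mucosa. Competition with [125I]BH-CCK-8S for CCK2 binding sites, reported as pIC50 ± SEM.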

[6] = biological target: T6, Gastrin/cholecystokinin type B receptor (Canis lupus familiaris) (UniProt P30552); test: Percent inhibition (i.v., 3.0 mg/Kg) against dog CCK2 receptor
T6 sequence (whole entry): T5 sequence (P30552 whole entry)
Outline: (§1)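 Conscious dogs given a bolus iv or intraduodenally during pentagastrin-stimulated acid secretion. Result is the peak percentage inhibition of acid output in the first four collection periods (1 h) after dosing, ± SEM, with the number of replicates stated.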

[7] = Lipophilicity was measured in octanol/buffer (pH 7.4); type: physicochemical
Outline: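 log D from partition between octanol and buffer at pH 7.4, given ± error.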

[8] = biological target: T6, Gastrin/cholecystokinin type B receptor (Canis lupus familiaris); test: Percent inhibition (i.v., 1.0 mg/Kg) against dog CCK2 receptor; outline: as §1

Compound | Ki [1] [nM] | Ki [4] [nM] | further results
Cc1ccccc1-c1nc(C(=O)Nc2cccc(CC(=O)O)c2)c(CCC23CC4CC(CC(C4)C2)C3)[nH]1 | 398 | – | pA2 [2]: inactive
O=C(O)c1cccc(NC(=O)c2cc(-c3ccc4ccccc4c3)[nH]c2CC2CCCCCC2)c1 | 3020 | – | pA2 [2]: inactive
Cc1ccccc1-c1nc(C(=O)Nc2ccc(F)c(C(=O)O)c2)c(CCC23CC4CC(CC(C4)C2)C3)[nH]1 | 562 | – | –
Cc1ccc(NC(=O)c2nc(-c3ccccc3C)[nH]c2CCC23CC4CC(CC(C4)C2)C3)cc1C(=O)O | 417 | – | Kb [3]: 33.1 nM
O=C(O)c1cccc(NC(=O)c2[nH]c(-c3ccccc3)nc2CCC23CC4CC(CC(C4)C2)C3)c1 | 1320 | 316 | –
CCCc1nc(C(=O)Nc2cccc(C(=O)O)c2)c(CCC23CC4CC(CC(C4)C2)C3)[nH]1 | 1120 | – | –
Cc1ccccc1-c1nc(CCC23CC4CC(CC(C4)C2)C3)c(C(=O)Nc2ccc(N(C)C)c(C(=O)O)c2)[nH]1 | 794 | – | –
Cc1ccccc1-c1nc(C(=O)Nc2cccc(C(=O)O)c2)c(CCC(C)C)[nH]1 | 661 | 8320 | Kb [3]: 26.3 nM
O=C(O)c1cccc(NC(=O)c2cc(-c3ccccc3)[nH]c2CCC23CC4CC(CC(C4)C2)C3)c1 | 2090 | – | pA2 [2]: inactive
O=C(O)c1cccc(NC(=O)c2[nH]c(C3CCCC3)nc2CCC23CC4CC(CC(C4)C2)C3)c1 | 525 | 39.8 | –
COC(=O)c1cccc(NC(=O)c2[nH]c(-c3ccccc3C)nc2CCC23CC4CC(CC(C4)C2)C3)c1 | – | > 100000 | –
O=C(O)c1cccc(NC(=O)c2[nH]c(C3CCCCCC3)nc2CCC23CC4CC(CC(C4)C2)C3)c1 | 126 | – | –
O=C(O)c1cccc(NC(=O)c2[nH]c(C34CCC(CC3)CC4)nc2CCC23CC4CC(CC(C4)C2)C3)c1 | 324 | 20.4 | –
CC(C)(C)c1nc(C(=O)Nc2cccc(C(=O)O)c2)c(CCC23CC4CC(CC(C4)C2)C3)[nH]1 | 2880 | – | –
Cc1ccccc1-c1nc(C(=O)Nc2cccc(CCC(=O)O)c2)c(CCC23CC4CC(CC(C4)C2)C3)[nH]1 | 302 | 6.92 | –
Cc1cccc(NC(=O)c2[nH]c(-c3ccccc3C)nc2CCC23CC4CC(CC(C4)C2)C3)c1 | – | > 100000 | –
CC1(c2nc(C(=O)Nc3cccc(C(=O)O)c3)c(CCC34CC5CC(CC(C5)C3)C4)[nH]2)CCCCC1 | 562 | – | –
Cc1cc(C)c(-c2nc(C(=O)Nc3cccc(C(=O)O)c3)c(CCC34CC5CC(CC(C5)C3)C4)[nH]2)c(C)c1 | 724 | 26.9 | –

Compound | Ki [1] [nM] | Ki [4] [nM] | further results
Cc1ccc(-c2nc(C(=O)Nc3cccc(C(=O)O)c3)c(CCC34CC5CC(CC(C5)C3)C4)[nH]2)c(C)c1 | 617 | – | –
CC(C)c1nc(C(=O)Nc2cccc(C(=O)O)c2)c(CCC23CC4CC(CC(C4)C2)C3)[nH]1 | 1450 | – | –
O=C(O)c1cccc(NC(=O)c2[nH]c(C3CCCCCCCCCCC3)nc2CCC23CC4CC(CC(C4)C2)C3)c1 | – | – | pA2 [2]: inactive
Cc1cccc(C)c1-c1nc(C(=O)Nc2cccc(C(=O)O)c2)c(CCC23CC4CC(CC(C4)C2)C3)[nH]1 | > 10000 | 141 | –
COc1ccc(NC(=O)c2[nH]c(-c3ccccc3C)nc2CCC23CC4CC(CC(C4)C2)C3)cc1C(=O)O | – | – | pA2 [2]: inactive
Cc1cc(C)c(-c2nc(C(=O)Nc3ccc(C)c(C(=O)O)c3)c(CCC34CC5CC(CC(C5)C3)C4)[nH]2)c(C)c1 | 123 | 3.02 | IC50 [5]: 39.8 nM; inhibition [6]: 76%; logD [7]: 4.9; Kb [3]: 3.31 nM
Cc1ccccc1-c1cc(C(=O)Nc2cccc(C(=O)O)c2)c(CCC23CC4CC(CC(C4)C2)C3)[nH]1 | 2190 | – | pA2 [2]: inactive
O=C(O)c1cccc(NC(=O)c2[nH]c(-c3ccc4ccccc4c3)nc2CC2CCCCCC2)c1 | 2510 | – | pA2 [2]: inactive
CNc1cccc(NC(=O)c2[nH]c(-c3ccccc3C)nc2CCC23CC4CC(CC(C4)C2)C3)c1 | – | 11200 | –
Cc1ccccc1-c1nc(C(=O)Nc2cccc(C(=O)O)c2)c(CCC2CCCCC2)[nH]1 | 295 | 617 | –
O=C(O)c1cccc(NC(=O)c2[nH]c(C3CC3)nc2CCC23CC4CC(CC(C4)C2)C3)c1 | 2340 | – | –
Cc1ccc(NC(=O)c2[nH]c(C3(C)CCCCC3)nc2CCC23CC4CC(CC(C4)C2)C3)cc1C(=O)O | – | 3.31 | IC50 [5]: 11.2 nM; inhibition [6]: 54%; logD [7]: 4.91
Cc1cc(C)c(-c2nc(C(=O)Nc3cccc(C(=O)O)c3)c(COC34CC5CC(CC(C5)C3)C4)[nH]2)c(C)c1 | 537 | 13.8 | IC50 [5]: 63.1 nM; inhibition [8]: 61%; logD [7]: 3.02
O=C(O)c1cccc(NC(=O)c2nc(C3CCCCC3)[nH]c2COC23CC4CC(CC(C4)C2)C3)c1 | 562 | 13.5 | IC50 [5]: 19.5 nM; inhibition [8]: 76%; logD [7]: 2.73
O=C(O)c1cccc(NC(=O)c2nc(C34CCC(CC3)CC4)[nH]c2COC23CC4CC(CC(C4)C2)C3)c1 | 776 | 27.5 | –
Cc1ccccc1-c1nc(C(=O)Nc2cccc(C(=O)O)c2)c(CC23CC4CC(CC(C4)C2)C3)[nH]1 | – | – | pA2 [2]: inactive
Cc1ccccc1-c1nc(C(=O)Nc2cccc(C(=O)O)c2)c(CCC23CC4CC(CC(C4)C2)C3)[nH]1 | 661 | – | –
